# Laboratory results from ChEMBL document CHEMBL1821664, “Sulfonamides as a new scaffold for hypoxia inducible factor pathway inhibitors” (Bioorg Med Chem Lett, 2011).
# The source made the active and inactive calls. No cut-off for these calls is given here.
# Assays:
# [1] = target: T1, Hypoxia inducible factors; HIF-1-alpha, HIF-2-alpha (Homo sapiens, UniProt Q16665+Q99814); experiment: Inhibition of hypoxia-induced HIF1 activation in human LN229 cells expressing HRE-AP reporter gene assessed as HRE remaining activity at 10 uM preincubated for 1 hr under normoxia condition followed by 24 hrs incubation under hypoxia condition by alkaline phosphatase reporter assay relative to control; assay type: cell-based
# Procedure, shortened: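 LN229-HRE-AP cells pre-treated 1 h with compound or vehicle (1% DMSO), then 24 h in 1% O2 hypoxia incubator; cells lysed and alkaline phosphatase activity measured. Hits were compounds reducing hypoxic AP induction >50%; single assay.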
# [2] = target: T1, Hypoxia inducible factors; HIF-1-alpha, HIF-2-alpha; experiment: Inhibition of hypoxia-induced HIF1 activation in human LN229 cells expressing HRE-AP reporter gene at 5 uM preincubated for 1 hr under normoxia condition followed by 24 hrs incubation under hypoxia condition by HRE-luciferase reporter assay relative to control; values are per cent of control
# [3] = target: T1, Hypoxia inducible factors; HIF-1-alpha, HIF-2-alpha; experiment: Inhibition of hypoxia-induced HIF1 activation in human LN229 cells expressing HRE-AP reporter gene at 10 uM preincubated for 1 hr under normoxia condition followed by 24 hrs incubation under hypoxia condition by HRE-luciferase reporter assay relative to control; values are per cent of control
# [4] = target: T1, Hypoxia inducible factors; HIF-1-alpha, HIF-2-alpha; experiment: Inhibition of hypoxia-induced HIF1 activation in human LN229 cells expressing HRE-AP reporter gene at 2.5 uM preincubated for 1 hr under normoxia condition followed by 24 hrs incubation under hypoxia condition by HRE-luciferase reporter assay relative to control; values are per cent of control
# [5] = target: T1, Hypoxia inducible factors; HIF-1-alpha, HIF-2-alpha; experiment: Inhibition of hypoxia-induced HIF1 activation in human LN229 cells expressing VEGF reporter gene assessed as VEGF expression at 10 uM preincubated for 1 hr under normoxia condition followed by 24 hrs incubation under hypoxia condition by luciferase reporter assay; assay type: cell-based
# Procedure, shortened: (§1)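 LN229 cells stably carrying a VEGF promoter-luciferase construct, pre-treated 1 h in normoxia with compound at 10 µM final, then 24 h in normoxia or hypoxia; luciferase measured in cell extracts; triplicate means ± SD.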
# [6] = target: T1, Hypoxia inducible factors; HIF-1-alpha, HIF-2-alpha; experiment: Inhibition of hypoxia-induced HIF1 activation in human LN229 cells expressing VEGF reporter gene assessed as VEGF expression at 10 uM after 24 hrs incubation under hypoxia condition by luciferase reporter assay; assay type: cell-based; procedure, shortened: as §1
# [7] = target: T1, Hypoxia inducible factors; HIF-1-alpha, HIF-2-alpha; experiment: Inhibition of hypoxia-induced HIF1 activation in human LN229 cells expressing HRE-AP reporter gene preincubated for 1 hr under normoxia condition followed by 24 hrs incubation under hypoxia condition by HRE-luciferase reporter assay; assay type: cell-based
# Procedure, shortened: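 HRE-luciferase dose-response: cells pre-treated 1 h, then 24 h hypoxia; luciferase measured in cell extracts; each compound run 5–21 times on separate days, in triplicate. IC50 obtained from a four-parameter logistic fit using a nonlinear mixed-effects model.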
smiles,measurement,setting,value
COc1c(CN(C(C)=O)c2ccccc2)ccc2c1OC(C)(C)C=C2,Activity,[1],108%
C=Cc1ccc2c(c1)C=CC(C)(C)O2,Activity,[1],98.2%
CC1(C)C=Cc2cc(CN(Cc3ccccc3)S(=O)(=O)c3ccc([N+](=O)[O-])cc3)ccc2O1,residual activity,[2],35%
same,residual activity,[3],27%
same,residual activity,[4],47%
COc1ccc(S(=O)(=O)N(Cc2ccccc2)Cc2ccc3c(c2)C=CC(C)(C)O3)cc1OC,residual activity,[2],26%
same,residual activity,[3],15%
same,residual activity,[4],54%
COc1ccc(Cl)cc1S(=O)(=O)N(Cc1ccccc1)Cc1ccc2c(c1)C=CC(C)(C)O2,residual activity,[2],78%
same,residual activity,[3],50%
same,residual activity,[4],66%
CC1(C)C=Cc2cc(CN(C3CCCCC3)S(=O)(=O)c3cc(Cl)ccc3Cl)ccc2O1,residual activity,[2],60%
same,residual activity,[3],24%
same,residual activity,[4],54%
CC1(C)C=Cc2cc(CN(c3ccccc3)S(=O)(=O)c3cc(Cl)ccc3Cl)ccc2O1,residual activity,[2],51%
same,residual activity,[3],35%
same,residual activity,[4],62%
same,Activity,[1],54.2%
CC1(C)C=Cc2cc(CN(c3ccccc3)S(=O)(=O)c3cccc4ccccc34)ccc2O1,residual activity,[2],75%
same,residual activity,[3],29%
same,residual activity,[4],55%
COc1ccc(S(=O)(=O)N(Cc2ccc3c(c2OC)OC(C)(C)C=C3)c2ccccc2)cc1OC,Activity,[1],48.6%
CC(c1ccc2c(c1)C=CC(C)(C)O2)n1cnc2ncccc21 (configuration not stated),Activity,[1],76.9%
CC(C)N(Cc1ccc2c(c1)C=CC(C)(C)O2)C(=O)c1cccs1,Activity,[1],46.2%
COc1c(CN(c2ccccc2)S(=O)(=O)c2cc(Cl)ccc2Cl)ccc2c1OC(C)(C)C=C2,Activity,[1],51.5%
COc1c(CN(C(=O)c2cccs2)c2ccccc2)ccc2c1OC(C)(C)C=C2,Activity,[1],61.8%
COc1ccc(S(=O)(=O)N(Cc2ccc3c(c2)C=CC(C)(C)O3)c2ccccc2)c(OC)c1,residual activity,[2],61%
same,residual activity,[3],31%
same,residual activity,[4],76%
COc1c(/C=N/O)ccc2c1OC(C)(C)C=C2,Activity,[1],89.4%
COc1c(CN(Cc2ccccc2)S(=O)(=O)c2cc(Cl)ccc2Cl)ccc2c1OC(C)(C)C=C2,Activity,[1],35%
COc1c(CN(C(=O)c2ccc(Br)cc2)c2ccccc2)ccc2c1OC(C)(C)C=C2,Activity,[1],63.2%
CC(C)CN(Cc1ccc2c(c1)C=CC(C)(C)O2)S(=O)(=O)c1ccc(Br)cc1OC(F)(F)F,residual activity,[2],57%
same,residual activity,[3],24%
same,residual activity,[4],49%
CC1(C)C=Cc2cc(CN(C(=O)c3ccc(Br)cc3)c3ccccc3)ccc2O1,Activity,[1],57.6%
COc1cc(OC)cc(S(=O)(=O)N(Cc2ccc3c(c2)C=CC(C)(C)O3)CC(C)C)c1,inhibition,[5],Active
same,inhibition,[6],inactive
same,IC50,[7],1011 nM
COc1c(CN(Cc2ccccc2)C(=O)c2cccs2)ccc2c1OC(C)(C)C=C2,Activity,[1],67.5%
CC1(C)C=Cc2cc(CN(c3ccccc3)S(=O)(=O)c3ccc([N+](=O)[O-])cc3)ccc2O1,residual activity,[2],66%
same,residual activity,[3],50%
same,residual activity,[4],78%
COc1c(C(C(C)C)n2ccnc2)ccc2c1C=CC(C)(C)O2 (configuration not stated),Activity,[1],135%
CC1(C)C=Cc2cc(C(O)c3cn(Cc4ccccc4)nn3)ccc2O1 (configuration not stated),Activity,[1],88.8%
CC1(C)C=Cc2cc(CN(C3CCCCC3)S(=O)(=O)c3ccc(Br)cc3OC(F)(F)F)ccc2O1,residual activity,[2],75%
same,residual activity,[3],61%
same,residual activity,[4],79%
COc1ccc(Cl)cc1S(=O)(=O)N(Cc1ccc2c(c1)C=CC(C)(C)O2)CC(C)C,residual activity,[2],90%
same,residual activity,[3],73%
same,residual activity,[4],81%
COc1c(C(C(C)C)n2cnc3ncccc32)ccc2c1C=CC(C)(C)O2 (configuration not stated),Activity,[1],88.8%
CC(C)N(Cc1ccc2c(c1)C=CC(C)(C)O2)S(=O)(=O)c1ccc([N+](=O)[O-])cc1,Activity,[1],43.2%
CC1(C)C=Cc2cc(C(O)c3cn(CCNc4ccc([N+](=O)[O-])c5nonc45)nn3)ccc2O1 (configuration not stated),Activity,[1],116%
COc1c(C(C)n2cnc3ncccc32)ccc2c1C=CC(C)(C)O2 (configuration not stated),Activity,[1],95.7%
CC1(C)C=Cc2cc(CN(C3CCCCC3)S(=O)(=O)c3ccc([N+](=O)[O-])cc3)ccc2O1,residual activity,[2],53%
same,residual activity,[3],33%
same,residual activity,[4],68%
COc1ccc(S(=O)(=O)N(Cc2ccc3c(c2)C=CC(C)(C)O3)C2CCCCC2)cc1OC,residual activity,[2],17%
same,residual activity,[3],4%
same,residual activity,[4],44%
CC(C)N(Cc1ccc2c(c1)C=CC(C)(C)O2)S(=O)(=O)c1cc(Cl)ccc1Cl,Activity,[1],41.9%
COc1c(CN(Cc2ccccc2)S(=O)(=O)c2ccc(C)cc2)ccc2c1OC(C)(C)C=C2,Activity,[1],40.4%
COc1c(CN(c2ccccc2)S(=O)(=O)c2ccc([N+](=O)[O-])cc2)ccc2c1OC(C)(C)C=C2,Activity,[1],72.4%
CC(C)CN(Cc1ccc2c(c1)C=CC(C)(C)O2)S(=O)(=O)c1ccc(Oc2c(Cl)cccc2[N+](=O)[O-])cc1,residual activity,[2],23%
same,residual activity,[3],24%
same,residual activity,[4],34%
CCN(CC)C(=O)OCn1cc(C(O)c2ccc3c(c2)C=CC(C)(C)O3)nn1 (configuration not stated),Activity,[1],97.7%
CC1(C)C=Cc2cc(C(c3ccccc3)n3cnc4cc(Cl)ccc43)ccc2O1 (configuration not stated),Activity,[1],87.9%
CC(O)c1ccc2c(c1)C=CC(C)(C)O2 (configuration not stated),Activity,[1],94.9%
COc1ccc(S(=O)(=O)N(Cc2ccccc2)Cc2ccc3c(c2OC)OC(C)(C)C=C3)cc1OC,Activity,[1],68.5%
COc1ccc(S(=O)(=O)N(Cc2ccc3c(c2)C=CC(C)(C)O3)C(C)C)cc1OC,Activity,[1],64.7%
CC1(C)C=Cc2cc(/C=N/O)ccc2O1,Activity,[1],91.4%
CC1(C)C=Cc2cc(C(O)c3cn(C45CC6CC(CC(C6)C4)C5)nn3)ccc2O1 (configuration not stated),Activity,[1],101%
COc1c(C(C)n2cnc3cc(Cl)ccc32)ccc2c1C=CC(C)(C)O2 (configuration not stated),Activity,[1],55.7%
CC1(C)C=Cc2cc(CN(c3ccccc3)S(=O)(=O)c3ccc(Br)cc3OC(F)(F)F)ccc2O1,residual activity,[2],56%
same,residual activity,[3],35%
same,residual activity,[4],53%
CC(=O)N(Cc1ccc2c(c1)C=CC(C)(C)O2)c1ccccc1,Activity,[1],91.5%
CC1(C)C=Cc2cc(C(c3ccccc3)n3cnc4ncccc43)ccc2O1 (configuration not stated),Activity,[1],83.5%
CC(C)N(Cc1ccc2c(c1)C=CC(C)(C)O2)C(=O)c1ccc(Br)cc1,Activity,[1],63.9%
CC1(C)C=Cc2cc(C(O)c3cn(C(C)(C)C)nn3)ccc2O1 (configuration not stated),Activity,[1],90.7%
COc1c(C(C)n2ccnc2)ccc2c1C=CC(C)(C)O2 (configuration not stated),Activity,[1],104%
CC1(C)C=Cc2cc(CN(c3ccccc3)S(=O)(=O)c3ccc(Oc4c(Cl)cccc4[N+](=O)[O-])cc3)ccc2O1,residual activity,[2],21%
same,residual activity,[3],27%
same,residual activity,[4],40%
CC1(C)C=Cc2cc(C(O)n3cc(-c4ccccc4)nn3)ccc2O1 (configuration not stated),Activity,[1],106%
CC1(C)C=Cc2cc(CN(Cc3ccccc3)S(=O)(=O)c3ccc(Oc4c(Cl)cccc4[N+](=O)[O-])cc3)ccc2O1,residual activity,[2],51%
same,residual activity,[3],27%
same,residual activity,[4],54%
CC1(C)C=Cc2cc(CN(C3CCCCC3)S(=O)(=O)c3cccc4ccccc34)ccc2O1,residual activity,[2],37%
same,residual activity,[3],37%
same,residual activity,[4],68%
COc1c(CN(c2ccccc2)S(=O)(=O)c2ccc(C)cc2)ccc2c1OC(C)(C)C=C2,Activity,[1],58.4%
CCOC(OCC)c1ccc2c(c1OC)OC(C)(C)C=C2,Activity,[1],105%
CC(=O)N(Cc1ccc2c(c1)C=CC(C)(C)O2)C(C)C,Activity,[1],105%
CC1(C)C=Cc2cc(CN(C(=O)c3cccs3)c3ccccc3)ccc2O1,Activity,[1],79.1%
COc1ccc(Cl)cc1S(=O)(=O)N(Cc1ccc2c(c1)C=CC(C)(C)O2)c1ccccc1,residual activity,[2],56%
same,residual activity,[3],28%
same,residual activity,[4],61%
Cc1ccc(S(=O)(=O)N(Cc2ccc3c(c2)C=CC(C)(C)O3)C(C)C)cc1,Activity,[1],55%
COc1c(CN(Cc2ccccc2)S(=O)(=O)c2ccc([N+](=O)[O-])cc2)ccc2c1OC(C)(C)C=C2,Activity,[1],62.2%
CC1(C)C=Cc2cc(C(c3ccccc3)n3ccnc3)ccc2O1 (configuration not stated),Activity,[1],88.9%
COc1c(CN(Cc2ccccc2)C(C)=O)ccc2c1OC(C)(C)C=C2,Activity,[1],93.1%
COc1ccc(S(=O)(=O)N(Cc2ccccc2)Cc2ccc3c(c2)C=CC(C)(C)O3)c(OC)c1,residual activity,[2],54%
same,residual activity,[3],20%
same,residual activity,[4],60%
CC(c1ccc2c(c1)C=CC(C)(C)O2)n1ccnc1 (configuration not stated),Activity,[1],86.6%
CC1(C)C=Cc2cc(C(O)c3cn(CCOc4ccc5ccc(=O)oc5c4)nn3)ccc2O1 (configuration not stated),Activity,[1],117%
CC1(C)C=Cc2cc(CN(C3CCCCC3)S(=O)(=O)c3ccc(Oc4c(Cl)cccc4[N+](=O)[O-])cc3)ccc2O1,residual activity,[2],49%
same,residual activity,[3],49%
same,residual activity,[4],73%
